Reference: ChEMBL document CHEMBL1132559 (J Med Chem, 1999)

Columns and labels:
[1] = molecular target: 5-hydroxytryptamine receptor 2A (Rattus norvegicus) (UniProt P14842); assay: Displacement of [3H]ketanserin from rat cortical membrane 5-hydroxytryptamine 2A receptor at 10e-7 M
Summary of the method: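 Single-concentration screen at 10^-7 M: displacement of [3H]ketanserin (1.0 nM) from rat cortical membranes, methysergide as reference. Reported as % inhibition versus binding with no drug, mean of duplicate tubes in one experiment. Checked against a verification screen.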

[2] = molecular target: T1, Adrenergic receptor alpha-1 (Rattus norvegicus, UniProt P15823+P23944+P43140); assay: Compound was tested for the inhibition of [3H]-prazosin binding to Alpha-1 adrenergic receptor; type: protein assay
T1 sequence (P15823 whole entry): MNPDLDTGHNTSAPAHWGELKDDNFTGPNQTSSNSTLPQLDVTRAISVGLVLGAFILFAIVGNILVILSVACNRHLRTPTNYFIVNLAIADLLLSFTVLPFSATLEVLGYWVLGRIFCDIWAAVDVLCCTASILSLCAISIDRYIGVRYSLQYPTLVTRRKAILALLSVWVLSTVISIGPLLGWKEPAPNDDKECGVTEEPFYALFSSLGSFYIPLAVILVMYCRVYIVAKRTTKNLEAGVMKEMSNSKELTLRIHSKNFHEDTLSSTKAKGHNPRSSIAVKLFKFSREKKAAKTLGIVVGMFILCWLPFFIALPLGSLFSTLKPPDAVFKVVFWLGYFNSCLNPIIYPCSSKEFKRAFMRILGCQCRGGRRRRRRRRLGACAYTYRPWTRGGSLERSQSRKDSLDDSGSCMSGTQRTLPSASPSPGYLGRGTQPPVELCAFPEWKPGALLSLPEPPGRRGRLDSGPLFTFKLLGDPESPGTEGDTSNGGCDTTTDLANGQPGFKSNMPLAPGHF
T1 sequence (P23944 whole entry): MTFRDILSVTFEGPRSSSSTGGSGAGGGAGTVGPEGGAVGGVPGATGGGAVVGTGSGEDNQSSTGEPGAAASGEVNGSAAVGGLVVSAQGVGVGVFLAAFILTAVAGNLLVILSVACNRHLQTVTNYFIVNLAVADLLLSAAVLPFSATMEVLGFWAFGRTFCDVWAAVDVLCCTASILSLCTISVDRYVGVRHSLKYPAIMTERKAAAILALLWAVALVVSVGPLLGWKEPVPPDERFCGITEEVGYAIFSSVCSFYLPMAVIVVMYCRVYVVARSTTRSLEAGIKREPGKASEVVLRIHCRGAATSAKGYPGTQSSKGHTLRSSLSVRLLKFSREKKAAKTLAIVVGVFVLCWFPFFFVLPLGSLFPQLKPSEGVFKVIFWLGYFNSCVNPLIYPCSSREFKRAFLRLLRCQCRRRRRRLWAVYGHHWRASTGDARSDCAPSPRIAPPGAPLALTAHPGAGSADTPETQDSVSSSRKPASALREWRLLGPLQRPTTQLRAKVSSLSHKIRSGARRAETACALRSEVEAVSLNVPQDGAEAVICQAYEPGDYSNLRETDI
T1 sequence (P43140 whole entry): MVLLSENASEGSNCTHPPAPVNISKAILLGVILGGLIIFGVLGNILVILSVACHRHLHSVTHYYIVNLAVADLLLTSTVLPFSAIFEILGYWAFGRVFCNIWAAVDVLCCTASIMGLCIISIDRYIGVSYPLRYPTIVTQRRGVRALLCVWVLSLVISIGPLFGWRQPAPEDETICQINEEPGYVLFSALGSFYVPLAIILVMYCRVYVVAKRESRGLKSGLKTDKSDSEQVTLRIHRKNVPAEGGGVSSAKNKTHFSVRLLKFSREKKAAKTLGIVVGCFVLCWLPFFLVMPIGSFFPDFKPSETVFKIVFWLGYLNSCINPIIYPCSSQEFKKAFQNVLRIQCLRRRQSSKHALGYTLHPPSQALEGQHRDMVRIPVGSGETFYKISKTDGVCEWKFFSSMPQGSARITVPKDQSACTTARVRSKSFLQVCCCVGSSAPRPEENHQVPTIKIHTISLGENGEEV
Summary of the method: (§1)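 Radioligand displacement on rat cortical membranes using [3H]prazosin (0.5 nM), with prazosin as the reference compound. IC50 derived from six test concentrations, each in triplicate, in one experiment. Run at an external screening laboratory.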

[3] = test system: Serotonin transporter (Rattus norvegicus); assay: Displacement of [3H]-citalopram from rat forebrain membrane serotonin transporter at 10e-7 M
[4] = test system: Sigma non-opioid intracellular receptor 1 (Sus scrofa); assay: Inhibition of [3H](+)-pentazocine binding to Sigma opioid receptor type 1 of pig brain membranes at 10e-7 M
[5] = molecular target: T2, 5-hydroxytryptamine receptor 2A (Rattus norvegicus, UniProt P14842); assay: Compound was tested for the inhibition of [3H]ketanserin binding to 5-hydroxytryptamine 2A receptor
Summary of the method: (§2)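 Radioligand displacement on rat cortical membranes using [3H]ketanserin (1.0 nM), with methysergide as the reference compound. IC50 derived from six test concentrations, each in triplicate, in one experiment. Run at an external screening laboratory.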

[6] = molecular target: Norepinephrine transporter (Rattus norvegicus) (UniProt Q9WTR4); assay: Inhibition of [3H]desmethylimipramine binding to […] of rat cortical membrane at 10e-7 M
Summary of the method: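 Single-concentration screen at 10^-7 M: displacement of [3H]desmethylimipramine (3.0 nM) from rat cortical membranes, desipramine as reference. Reported as % inhibition versus binding with no drug, mean of duplicate tubes in one experiment.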

[7] = molecular target: D(2) dopamine receptor (Rattus norvegicus) (UniProt P61169); assay: Displacement of [3H]sulpiride from rat striatal membrane Dopamine receptor D2 at 10e-7 M
Summary of the method: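 Single-concentration screen at 10^-7 M: displacement of [3H]sulpiride (3.0 nM) from rat striatal membranes, sulpiride as reference. Reported as % inhibition versus binding with no drug, mean of duplicate tubes in one experiment.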

[8] = molecular target: Adrenergic receptor alpha-1 (Rattus norvegicus) (UniProt P15823+P23944+P43140); assay: Displacement of [3H]prazosin from Alpha-1 adrenergic receptor of rat cortical membrane at 10e-7 M
Summary of the method: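 Single-concentration screen at 10^-7 M: displacement of [3H]prazosin (0.5 nM) from rat cortical membranes, prazosin as reference. Reported as % inhibition versus binding with no drug, mean of duplicate tubes in one experiment. Checked against a verification screen.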

[9] = molecular target: Histamine H1 receptor (Bos taurus) (UniProt P30546); assay: Inhibition of [3H]pyrilamine binding to Histamine H1 receptor of bovine cerebellar membrane at 10e-7 M
Summary of the method: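 Single-concentration screen at 10^-7 M: displacement of [3H]pyrilamine (2.0 nM) from bovine cerebellar membranes, triprolidine as reference. Reported as % inhibition versus binding with no drug, mean of duplicate tubes in one experiment.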

[10] = organism: Rattus norvegicus; assay: In vitro functional activity (pA2) by using isolated rat aorta smooth muscle preparation (on serotonergic system); conditions: Muscle tissue, read-out: pA2 (converted)
Summary of the method: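 Aorta strips from male Sprague–Dawley rats (200-300 g), 3-7 preparations, isometric contraction recorded. Cumulative serotonin concentration-response curves built stepwise once each response was steady.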

[11] = organism: Rattus norvegicus; assay: In vitro functional activity (pA2) by using isolated rat vas deferens smooth muscle preparation (on adrenergic system); conditions: Muscle tissue, read-out: pA2 (converted)
Summary of the method: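 Vas deferens from male Sprague–Dawley rats (200-300 g), 3-4 preparations, isometric contraction recorded. Cumulative L-noradrenaline concentration-response curves built stepwise once each response was steady.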

[12] = molecular target: T2, 5-hydroxytryptamine receptor 2A; assay: Compound was tested for it's binding affinity towards 5-hydroxytryptamine 2A receptor; summary of the method: as §2
[13] = molecular target: T1, Adrenergic receptor alpha-1; assay: Compound was tested for it's binding affinity towards Alpha-1 adrenergic receptor; type: protein assay; summary of the method: as §1
[14] = molecular target: T1, Adrenergic receptor alpha-1; assay: Compound was tested for it's binding affinity towards alpha-1 adrenergic receptor; type: protein assay; summary of the method: as §1

Norepinephrine transporter (Rattus norvegicus), sequence (Q9WTR4 as listed by the source): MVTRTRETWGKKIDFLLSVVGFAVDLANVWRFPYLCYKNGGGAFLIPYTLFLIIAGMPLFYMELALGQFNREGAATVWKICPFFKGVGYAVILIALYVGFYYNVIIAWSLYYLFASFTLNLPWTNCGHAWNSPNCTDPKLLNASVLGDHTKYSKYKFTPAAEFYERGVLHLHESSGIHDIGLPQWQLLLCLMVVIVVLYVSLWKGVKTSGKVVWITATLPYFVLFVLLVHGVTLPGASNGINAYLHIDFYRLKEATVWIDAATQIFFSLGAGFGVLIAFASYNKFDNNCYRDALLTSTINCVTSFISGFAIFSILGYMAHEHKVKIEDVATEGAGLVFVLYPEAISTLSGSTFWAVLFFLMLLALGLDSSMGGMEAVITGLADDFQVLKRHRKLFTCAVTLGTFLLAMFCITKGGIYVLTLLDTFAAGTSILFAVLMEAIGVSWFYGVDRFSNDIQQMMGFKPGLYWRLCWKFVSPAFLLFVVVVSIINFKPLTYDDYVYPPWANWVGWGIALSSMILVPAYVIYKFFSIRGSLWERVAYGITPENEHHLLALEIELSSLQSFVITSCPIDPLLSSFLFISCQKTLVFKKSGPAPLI
D(2) dopamine receptor (Rattus norvegicus), sequence (P61169 whole entry): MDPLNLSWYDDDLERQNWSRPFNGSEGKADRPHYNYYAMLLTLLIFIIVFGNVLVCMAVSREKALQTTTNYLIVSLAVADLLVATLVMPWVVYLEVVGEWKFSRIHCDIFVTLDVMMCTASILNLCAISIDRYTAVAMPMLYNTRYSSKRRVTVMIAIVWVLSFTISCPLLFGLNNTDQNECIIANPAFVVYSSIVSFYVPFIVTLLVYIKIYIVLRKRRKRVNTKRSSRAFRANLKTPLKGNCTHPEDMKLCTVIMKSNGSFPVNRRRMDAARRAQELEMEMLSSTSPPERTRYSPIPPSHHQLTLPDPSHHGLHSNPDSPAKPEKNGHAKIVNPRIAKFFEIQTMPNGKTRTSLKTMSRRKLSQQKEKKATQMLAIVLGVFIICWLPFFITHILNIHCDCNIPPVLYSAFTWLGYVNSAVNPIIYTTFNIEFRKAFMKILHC
Histamine H1 receptor (Bos taurus), sequence (P30546 whole entry): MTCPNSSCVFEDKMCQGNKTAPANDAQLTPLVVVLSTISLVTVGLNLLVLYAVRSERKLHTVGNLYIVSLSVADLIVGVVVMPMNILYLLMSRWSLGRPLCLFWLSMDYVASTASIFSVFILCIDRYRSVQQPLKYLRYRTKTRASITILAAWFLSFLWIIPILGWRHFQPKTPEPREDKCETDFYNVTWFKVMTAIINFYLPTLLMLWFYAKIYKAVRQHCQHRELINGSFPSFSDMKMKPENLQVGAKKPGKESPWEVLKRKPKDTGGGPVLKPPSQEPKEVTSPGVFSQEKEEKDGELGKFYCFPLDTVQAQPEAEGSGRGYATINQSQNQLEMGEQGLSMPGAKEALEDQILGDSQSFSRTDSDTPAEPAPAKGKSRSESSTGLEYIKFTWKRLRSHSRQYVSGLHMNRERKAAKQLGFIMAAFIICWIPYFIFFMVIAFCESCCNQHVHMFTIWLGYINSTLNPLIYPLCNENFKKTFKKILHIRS
5-hydroxytryptamine receptor 2A (Rattus norvegicus), sequence (P14842 whole entry): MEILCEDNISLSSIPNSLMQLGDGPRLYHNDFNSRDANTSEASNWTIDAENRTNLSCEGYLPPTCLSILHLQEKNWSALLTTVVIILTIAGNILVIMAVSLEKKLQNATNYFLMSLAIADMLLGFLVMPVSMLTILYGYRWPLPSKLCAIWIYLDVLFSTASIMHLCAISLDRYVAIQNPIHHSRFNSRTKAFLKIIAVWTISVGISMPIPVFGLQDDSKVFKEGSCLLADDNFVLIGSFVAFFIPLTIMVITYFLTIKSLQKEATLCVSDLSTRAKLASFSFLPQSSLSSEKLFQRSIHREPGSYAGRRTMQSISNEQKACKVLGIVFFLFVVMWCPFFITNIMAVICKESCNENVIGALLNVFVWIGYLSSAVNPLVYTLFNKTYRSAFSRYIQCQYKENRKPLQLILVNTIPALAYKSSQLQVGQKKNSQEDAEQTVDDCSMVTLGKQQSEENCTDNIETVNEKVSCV
T2 sequence (P14842 whole entry): as above

| SMILES | inhibition [1] | IC50 [2] | inhibition [3] | inhibition [4] | IC50 [5] | inhibition [6] | inhibition [7] | inhibition [8] | inhibition [9] | Kb [10] | Kb [11] | IC50 [12] | IC50 [13] | IC50 [14] |
| --- | --- | --- | --- | --- | --- | --- | --- | --- | --- | --- | --- | --- | --- | --- |
| CC1CN(c2cccc(Cl)c2)CCN1CCCn1nc2ccccn2c1=O (centres undefined) | 69% | 471 nM | 45% | 43% | 31 nM | 2% | 8% | 37% | 13% | – | – | – | – | – |
| O=c1n(CCCNCCNc2cccc(Cl)c2)nc2ccccn12 | 4% | – | 10% | 29% | – | 0% | 3% | 8% | 0% | – | – | – | – | – |
| O=C1CN(CCCn2nc3ccccn3c2=O)CCN1c1cccc(Cl)c1 | 5% | – | 2% | 12% | – | 0% | 0% | 5% | 2% | – | – | – | – | – |
| CC1C(=O)N(c2cccc(Cl)c2)CCN1CCCn1nc2ccccn2c1=O (centres undefined) | 0% | – | 0% | 9% | – | 0% | 4% | 2% | 4% | – | – | – | – | – |
| CN(CCNCCCn1nc2ccccn2c1=O)c1cccc(Cl)c1 | 0% | – | 23% | 65% | – | 0% | 4% | 12% | 0% | – | – | – | – | – |
| CC1CN(CCCn2nc3ccccn3c2=O)C(C)(C)CN1c1cccc(Cl)c1 (centres undefined) | 40% | – | 38% | 81% | – | 0% | 3% | 11% | 9% | – | – | – | – | – |
| CC(CN1CCN(c2cccc(Cl)c2)CC1)Cn1nc2ccccn2c1=O (centres undefined) | 52% | 531 nM | 4% | 34% | 94 nM | 0% | 3% | 27% | 7% | – | – | – | – | – |
| CCC1CN(c2cccc(Cl)c2)CCN1CCCn1nc2ccccn2c1=O (centres undefined) | 60% | 493 nM | 20% | 43% | 169 nM | 0% | 10% | 44% | 14% | – | – | – | – | – |
| CC(CCn1nc2ccccn2c1=O)N1CCN(c2cccc(Cl)c2)CC1 (centres undefined) | 65% | 627 nM | 63% | 58% | 17 nM | 0% | 2% | 26% | 31% | – | – | – | – | – |
| C[C@@H]1CN(c2cccc(Cl)c2)CCN1CCCn1nc2ccccn2c1=O | – | – | – | – | – | – | – | – | – | 12.6 nM | 158 nM | 234 nM | 533 nM | – |
| O=c1n(CCCN2CCN(c3cccc(Cl)c3)CC2)nc2ccccn12 | 78% | – | – | – | – | 0% | 12% | – | 5% | – | – | – | – | – |
| CN(CCCn1nc2ccccn2c1=O)CCNc1cccc(Cl)c1 | 0% | – | 15% | 30% | – | 4% | 2% | 10% | 0% | – | – | – | – | – |
| CC(CN1CCN(c2cccc(Cl)c2)C(C)C1)Cn1nc2ccccn2c1=O (centres undefined) | 20% | – | 6% | 65% | – | 0% | 0% | 7% | 12% | – | – | – | – | – |
| C[C@H]1CN(c2cccc(Cl)c2)CCN1CCCn1nc2ccccn2c1=O | – | – | – | – | – | – | – | – | – | 3.16 nM | 3980 nM | 25.4 nM | – | 981 nM |
| CC1CN(CCCn2nc3ccccn3c2=O)CCN1c1cccc(Cl)c1 (centres undefined) | 34% | – | 15% | 68% | – | 0% | 0% | 25% | 7% | – | – | – | – | – |
